Measurements: ChEMBL document CHEMBL2202988, “D-amino acid based protein arginine deiminase inhibitors: Synthesis, pharmacokinetics, and in cellulo efficacy” (ACS Med Chem Lett, 2012)
Activity calls are given as the source filed them. The rule behind the calls is not given here.

Key:
MDA-MB-231 [1] = experiment: Cytotoxicity against human MDA-MB-231 cells assessed as decrease in cell number at 400 uM after 96 hrs by trypan blue assay; format: functional, cell-based
Summary of the method: (§1)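 MDA-MB-231 breast cancer cells (PAD1-overexpressing) exposed to inhibitor at 100, 200 and 400 μM; percent viability and cell number read 96 h after addition.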

MDA-MB-231 [2] = experiment: Antiproliferative activity against human MDA-MB-231 cells assessed as Ki-67 level at 100 to 400 uM; format: functional, cell-based
Summary of the method: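 MDA-MB-231 triple-negative breast cancer cells (PAD1-overexpressing) exposed to inhibitor at 100, 200 and 400 μM; Ki-67 level taken as the proliferation read-out; tunicamycin at increasing amounts served as positive control for cell-cycle arrest.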

MDA-MB-231 [3] = experiment: Cytotoxicity against human MDA-MB-231 cells assessed as cell viability at 400 uM after 96 hrs by trypan blue assay; format: functional, cell-based; summary of the method: as §1
MDA-MB-231 [4] = experiment: Induction of apoptosis in human MDA-MB-231 cells assessed as caspase-3 activity at 100 to 400 uM; format: functional, cell-based
Summary of the method: (§2)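 MDA-MB-231 cells given inhibitor at 100, 200 and 400 μM; caspase 3 activity measured 96 h after administration.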

Mus musculus [5] = experiment: Toxicity in po dosed C57BL/6J mouse; format: organism-based; conditions: in vivo
Summary of the method: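 Mice (n = 10 per group) were dosed per os at varying doses up to 150 mg/kg. Percent change in total body weight was tracked to 96 h, along with observable signs of toxicity. MTD was taken as the highest dose causing no weight loss or significant toxicity signs. Weight change was tested for significance (P < 0.05).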

Mus musculus [6] = experiment: Toxicity in C57BL/6J mouse assessed as change in body weight at 5 to 150 mg/kg, po after 1 to 96 hrs; format: organism-based; design: route oral; conditions: in vivo
Summary of the method: (§3)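 Oral dosing of mice (n = 10) at varying doses up to 150 mg/kg; percent change in body weight followed to 96 h, significance at P <0.05.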

MDA-MB-231 [7] = experiment: Antiproliferative activity against human MDA-MB-231 cells assessed as decrease in Ki-67 level; format: functional, cell-based
Summary of the method: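 MDA-MB-231 triple-negative breast cancer cells (PAD1-overexpressing) treated at 100, 200 and 400 μM. Ki-67 levels assessed 96 h after administration. Tunicamycin served as the positive control for cell cycle arrest.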

Mus musculus [8] = experiment: Toxicity in C57BL/6J mouse assessed as body shaking at 150 mg/kg, po after 1 to 4 hrs; format: organism-based; design: dose 150 mg/kg, route oral; conditions: in vivo
Summary of the method: (§4)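 Mice dosed per os at graded levels up to 150 mg/kg; observable physiological signs (shaking, anxiety, hunching, heavy breathing, stool changes, diarrhea) recorded after treatment, with monitoring over the following days.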

Mus musculus [9] = experiment: Toxicity in C57BL/6J mouse assessed as anxiety at 150 mg/kg, po after 1 to 4 hrs; format: organism-based; design: dose 150 mg/kg, route oral; conditions: in vivo; summary of the method: as §4
MDA-MB-231 [10] = experiment: Cytotoxicity against human MDA-MB-231 cells assessed as decrease in cell viability at 200 to 400 uM after 96 hrs by trypan blue assay; format: functional, cell-based; summary of the method: as §1
Liver = experiment: Half life in mouse liver microsomes; format: ADME, Microsome
Summary of the method: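 Stability assessed by incubation with murine hepatic microsomes; half-life derived from compound remaining over time.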

Mus musculus [11] = experiment: Toxicity in C57BL/6J mouse assessed as bloody stools at 150 mg/kg, po; format: organism-based; design: dose 150 mg/kg, route oral; conditions: in vivo; summary of the method: as §4
Mus musculus [12] = experiment: Drug metabolism in C57Bl/6 mouse at 10 mg/kg, ip measured within 4 hrs by LC-MS/MS analysis; format: ADME, organism-based; design: dose 10 mg/kg, route intraperitoneal; conditions: in vivo
Summary of the method: (§5)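 Mice dosed by iv (2.5 or 10 mg/kg) or ip (10 mg/kg) injection; serum/plasma drug levels measured over time up to 4 h, plotted as mean levels.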

Mus musculus [13] = experiment: Drug metabolism in C57Bl/6 mouse at 10 mg/kg, iv measured within 2 hrs by LC-MS/MS analysis; format: ADME, organism-based; design: dose 10 mg/kg, route intravenous; conditions: in vivo; summary of the method: as §5
MDA-MB-231 [14] = experiment: Induction of apoptosis in human MDA-MB-231 cells assessed as increase in caspase-3 activity; format: functional, cell-based; summary of the method: as §2
Mus musculus [15] = experiment: Toxicity in C57BL/6J mouse assessed as loss in body weight at 100 to 150 mg/kg, po after 96 hrs; format: organism-based; design: dose 100-150 mg/kg, route oral; conditions: in vivo; summary of the method: as §3
Mus musculus [16] = experiment: Toxicity in C57BL/6J mouse assessed as heavy breathing at 150 mg/kg, po after 1 to 4 hrs; format: organism-based; design: dose 150 mg/kg, route oral; conditions: in vivo; summary of the method: as §4
Mus musculus [17] = experiment: Toxicity in C57BL/6J mouse assessed as hunching at 150 mg/kg, po after 1 to 4 hrs; format: organism-based; design: dose 150 mg/kg, route oral; conditions: in vivo; summary of the method: as §4
Mus musculus [18] = experiment: Toxicity in C57BL/6J mouse assessed as occurrence of diarrhea at 150 mg/kg, po after 2 to 3 days; format: organism-based; design: dose 150 mg/kg, route oral; conditions: in vivo; summary of the method: as §4
[19] = Drug level in C57Bl/6 mouse serum at 2.5 mg/kg, iv after 2 hrs by LC-MS/MS analysis; format: ADME, organism-based; design: dose 2.5 mg/kg, route intravenous; conditions: read-out: Drug uptake; summary of the method: as §5
[20] = Drug level in C57Bl/6 mouse serum at 10 mg/kg, ip after 4 hrs by LC-MS/MS analysis; format: ADME, organism-based; design: dose 10 mg/kg, route intraperitoneal; conditions: read-out: Drug uptake; summary of the method: as §5
[21] = Drug level in C57Bl/6 mouse serum at 2.5 mg/kg, iv after 4 hrs by LC-MS/MS analysis; format: ADME, organism-based; design: dose 2.5 mg/kg, route intravenous; conditions: read-out: Drug uptake; summary of the method: as §5

Compound	Activity (MDA-MB-231 [1])	Activity (MDA-MB-231 [2])	MTD (Mus musculus [5]) [mg/kg]	Activity (Mus musculus [6])	Activity (MDA-MB-231 [10])	t1/2 (Liver) [min]	Activity (MDA-MB-231 [14])	other results
N=C(CF)NCCC[C@@H](NC(=O)c1ccccc1C(=O)O)C(N)=O	inactive	inactive	> 150	Non-toxic	–	–	–	Activity (MDA-MB-231 [3]): inactive; Activity (MDA-MB-231 [4]): inactive
CC(=O)N[C@H]1[C@@H](O[C@@H]2O[C@H](CC(O)[C@H]3O[C@@H](n4ccc(=O)[nH]c4=O)[C@H](O)[C@@H]3O)[C@H](O)[C@H](O)[C@H]2NC(=O)/C=C/CC(C)C)O[C@H](CO)[C@@H](N)[C@@H]1O (some centres not stated)	–	–	–	–	–	–	–	Activity (MDA-MB-231 [7]): Active
N=C(CCl)NCCC[C@H](NC(=O)c1ccccc1)C(N)=O	Active	inactive	75	–	Active	37	Dose-dependent effect	Activity (Mus musculus [8]): Toxic; Activity (Mus musculus [9]): Toxic; Activity (Mus musculus [11]): Toxic; Drug metabolism (Mus musculus [12]): Active; Drug metabolism (Mus musculus [13]): Active; Activity (Mus musculus [15]): Toxic; Activity (Mus musculus [16]): Toxic; Activity (Mus musculus [17]): Toxic; Activity (Mus musculus [18]): Toxic
N=C(CCl)NCCC[C@@H](NC(=O)c1ccccc1)C(N)=O	Active	inactive	> 150	Non-toxic	Active	33	Dose-dependent effect	concentration at 2 h [19]: 21 nM; concentration at 4 h [20]: 10 nM; concentration at 4 h [21]: 10 nM
